Screening data (PubChem)
PostGolgi ctrl = growth of the yeast control strain, post-Golgi counter-screen. AID 738. actives 5% (n = 98,000). inhibition, % at 10 µM. efflux-deficient yeast background strain, growth absorbance A615, 16 h
PostGolgi yeast = growth inhibition of a yeast mutant, post-Golgi transport screen. actives 0.9% (n = 98,000). post-Golgi transport phenotypic cell assay. inhibition, % at 10 µM. AID 739;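 also: yeast cells grown in 1536-well plates; yeast grown about 18 h at 30C before absorbance read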
tolC growth inh = blocks growth of E. coli BW25113 tolC mutant; OD615; growth inhibition, % at 10 µM (by protocol); actives 2.2% (n = 65,000);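 active = growth inhibition at or above a cutoff equal to the mean over every tested compound plus 3 SD, cut at about 60% in these data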;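 also: growth measured after 20 h incubation at 37 °C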
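Test system: E. coli BW25113 ΔtolC::kan bacteria | Medium: Kanamycin-containing LB broth (50 µg/mL) | Dosing: One dose of 10 µM final | Times: 20 h incubation with compound, 37 °C | Detection: Optical density read at 615 nm | Read-out basis: Percent growth inhibition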
D1 mod = allosteric modulators of human D1 dopamine receptor. HEK293 D1, CRE-luciferase, dopamine EC30 potentiation; actives deviate in either direction. B-score at 10 µM. AID 641. actives 5.9% (n = 58,000);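 active = luminescence count or its row- and column-corrected plate score outside the 99.7% band of the plate's sample wells, on either side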
Ecoli WT expand = blocks growth of wild type E. coli BW25113; OD600 absorbance; growth inhibition, % at 100 µM; actives 0.15% (n = 98,000); AID 710;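 active = growth inhibition above about 50% at one test dose, limit read from the data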;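 also: growth measured after 20 h incubation at 37 °C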
DAT uptake mod = modulates human dopamine transporter uptake under cocaine; LLC-PK1 hDAT cells, [14C]-dopamine uptake with cocaine IC80; actives deviate in either direction; B-score at 10 µM; actives 1.3% (n = 110,000); AID 449768;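 active = Z score or B-score, a plate-position-corrected score, falls beyond the plate's 99.7% confidence bounds, in either direction; inactive = both scores lie inside the 99.7% bounds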;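 also: scored against the spread of the other compound wells on the same plate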
Target sequence (Q01959 whole entry, looked up): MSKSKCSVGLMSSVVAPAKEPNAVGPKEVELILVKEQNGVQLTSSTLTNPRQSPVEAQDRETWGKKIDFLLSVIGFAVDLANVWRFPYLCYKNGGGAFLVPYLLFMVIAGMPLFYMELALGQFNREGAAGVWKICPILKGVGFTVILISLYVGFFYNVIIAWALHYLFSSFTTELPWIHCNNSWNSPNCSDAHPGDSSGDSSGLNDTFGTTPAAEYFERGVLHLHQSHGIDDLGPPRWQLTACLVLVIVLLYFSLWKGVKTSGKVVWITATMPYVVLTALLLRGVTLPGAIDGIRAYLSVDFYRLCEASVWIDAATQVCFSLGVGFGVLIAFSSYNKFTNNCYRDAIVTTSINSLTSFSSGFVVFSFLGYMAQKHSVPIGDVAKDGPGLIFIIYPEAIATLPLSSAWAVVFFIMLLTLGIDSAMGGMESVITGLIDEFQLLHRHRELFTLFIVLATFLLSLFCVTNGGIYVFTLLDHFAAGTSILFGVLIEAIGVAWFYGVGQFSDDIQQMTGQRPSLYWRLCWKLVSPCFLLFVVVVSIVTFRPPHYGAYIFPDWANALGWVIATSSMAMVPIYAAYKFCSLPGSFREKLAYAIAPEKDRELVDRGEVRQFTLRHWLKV
D1 PAM confirm = confirmation of human D1 dopamine receptor allosteric modulators | shares compounds with D1 mod | HEK293 D1 CRE-luciferase, dopamine EC30 potentiation; hits give high values | luminescence at 10 µM | actives 88% (n = 2,200) | AID 642;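 active = luminescence in either of two replicates above the same-plate mean plus 3 SD of the low-dose dopamine control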
D1 no dopamine = activates D1 CRE-luciferase signal without dopamine present. shares compounds with D1 mod. HEK293 D1 CRE-luciferase, luminescence, no dopamine; hits give high values. luminescence at 10 µM. actives 0.8% (n = 1,900). AID 646; in the data active = luminescence above about 3900
Isoprot counter = counter-screen for D1 modulators: isoproterenol response in HEK293 cells. shares compounds with D1 mod. HEK293 D1 CRE-luciferase, isoproterenol EC30 counter-screen. calls only at 10 µM. actives 63% (n = 2,200);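 active = luminescence in either replicate above plate mean of wells with a partly effective reference agonist dose plus 3 SD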;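 also: isoproterenol raises cAMP through native beta-adrenoceptor Gs so signal bypasses D1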
An asterisk follows results filed as active; i = inactive; . = not tested or not shown; + = active, no number. In the library only some 9.3% were active in any assay of this set; here they are far more common. Rule as the data show it, unless noted: active = inhibition above about 30%; inactive = the rest.

SMILES | PostGolgi ctrl | PostGolgi yeast | tolC growth inh | D1 mod | Ecoli WT expand | DAT uptake mod | D1 PAM confirm | D1 no dopamine | Isoprot counter
CCc1nc(SCc2ccc(C(=O)OC)o2)c2c(=O)n(C)c(=O)n(C)c2n1 | -3.4 | -4.4 | 8.5 | 3.76 | -8.0 | -0.35 | . | . | .
c1ccc2c(c1)nc(NC1CCCCC1)c1nncn12 | . | -5.3 | 6.2 | 14.4* | 5.0 | 1.46 | 9836* | 1048 | +
CCCCCCn1c(SCC(=O)OC)nc2c1c(=O)[nH]c(=O)n2C | -0.3 | -1.3 | 1.2 | 4.67* | 0.0 | 0.812 | 5408 | 1472 | +
COc1ccc(S(=O)(=O)N2CCC(C(=O)N3CCc4ccccc4C3)CC2)cc1 | 4.5 | 17.0 | 8.7 | . | -9.0 | 2.09 | . | . | .
COc1ccc(CCNc2c(N)n(Cc3ccccc3)c(=O)[nH]c2=O)cc1OC | 3.1 | 4.4 | -0.7 | 4.74* | 2.0 | 0.657 | 14452* | 1596 | +
Cc1noc(C)c1CSc1ncnc2ccccc12 | 10.3 | -3.3 | 11.4 | 3.86* | 4.0 | -0.984 | 7560* | 1844 | i
CCCCCCCCSc1nnc(CSc2nc3nc(C)cc(C)n3n2)o1 | 15.4 | 4.2 | . | . | 5.0 | 0.0169 | . | . | .
C=C(C)CSc1nc(N)c2c(C)c(C)sc2n1 | 5.7 | 8.5 | -20.8 | 10.9* | -22.0 | 0.442 | 16788* | 1564 | +
Nc1nc2n(n1)C(c1ccco1)CC(c1ccc(F)cc1)N2 (stereo not drawn) | 1.0 | -8.0 | -9.6 | 6.97* | 2.0 | 0.205 | 9024* | 1664 | i
Cc1nc(N2CCN(c3ccccc3)CC2)[nH]c(=O)c1Cc1ccccc1 | -2.4 | 1.3 | 6.7 | -0.462 | -1.0 | 0.197 | . | . | .
COc1ccc(N(C(=O)c2ccc(Br)o2)C2C=CS(=O)(=O)C2)cc1 (stereo not drawn) | 5.6 | -4.8 | -11.5 | . | 7.0 | -0.161 | . | . | .
CCSc1oc(-c2ccco2)nc1S(=O)(=O)c1ccc(F)cc1 | 1.3 | -0.3 | 39.2 | 4.65* | -4.0 | -0.425 | 11820* | 1660 | i
CC(C)C1N=C2c3ccccc3N=C(SCC#N)N2C1=O (stereo not drawn) | 11.4 | -2.1 | -2.3 | 5.05* | 0.0 | -0.236 | 10160* | 1524 | i
c1ccc(Nc2nc3ccccc3n3cnnc23)cc1 | 25.9 | 20.6 | 11.8 | 4.19* | -6.0 | 0.017 | 15712* | 1616 | i
CCCn1c(=N)n(CC(=O)OCC)c2ccccc21 | 1.3 | 1.8 | -8.1 | -0.868 | 4.0 | -0.234 | . | . | .
C=CCNC(=O)c1onc(CSc2ccccc2)c1C(=O)O | 17.0 | -4.0 | . | . | -5.0 | -0.392 | . | . | .
CCOC(=O)c1sc2nc(N3CCOCC3)c3c(c2c1N)CC(C)(C)N(C)C3 | 7.0 | -5.4 | . | 3.06* | -8.0 | -0.989 | 12684* | 1612 | +
O=C(Cc1ccccc1)N1CCN(C(=O)c2cccs2)CC1 | 6.5 | 5.0 | -14.8 | 0.441 | -1.0 | 0.173 | . | . | .
CCOC(=O)c1nnn(-c2nonc2N)c1-c1ccc(OC)cc1 | 7.4 | -8.7 | -3.2 | 10.7* | -3.0 | -0.392 | 22732* | 1492 | +
CCSc1ncc(Cl)c(C(=O)Nc2ccc(S(=O)(=O)Nc3onc(C)c3C)cc2)n1 | 2.7 | -2.1 | 30.1 | 5.62* | -2.0 | -0.389 | 11540* | 1528 | i
Cn1c(=O)c(N=O)c(N)n(Cc2ccccc2)c1=S | . | . | . | . | . | 0.207 | . | . | .
CCN1CCN(c2ncnc3c2cnn3-c2ccc(Cl)cc2)CC1 | . | . | 3.6 | . | . | 0.704 | . | . | .
CCOc1ccc(NC(=O)Cn2nnc(C(=O)NCc3ccccc3OC)c2N)cc1 | -7.3 | -6.3 | -25.5 | 4.29* | -11.0 | 0.714 | 4744 | 1560 | i
C=CCNc1sc(C(=O)C(C)(C)C)c(N)c1C#N | 15.3 | -1.5 | 0.7 | 9.31* | -8.0 | -0.02 | 21312* | 1684 | i
O=C(c1cnccn1)N1CCN(C/C=C/c2ccccc2)CC1 | 0.6 | -7.0 | -11.4 | . | 7.0 | -1.15 | . | . | .
SMILES | PostGolgi ctrl | PostGolgi yeast | tolC growth inh | D1 mod | Ecoli WT expand | DAT uptake mod | D1 PAM confirm | D1 no dopamine | Isoprot counter
CCOC(=O)c1oc2ccc(S(=O)(=O)N3CCOCC3)cc2c1C | 1.7 | -2.9 | -12.2 | 4.32* | -1.0 | -1.24 | 7344* | 1548 | i
COc1ccc(Cl)cc1C(=O)CSc1nc(N)cc(N)n1 | 6.8 | -3.3 | 4.6 | 1.39 | 4.0 | 0.0234 | . | . | .
O=C(Nc1ccc(N2CCOCC2)c(Cl)c1)c1ccccc1F | -0.6 | 5.8 | . | . | 4.0 | -1.73 | . | . | .
Cc1c2c(nc3c(C(=O)NC4CCCCC4C)cnn13)CCCC2 (stereo not drawn) | 56.3* | -2.2 | 36.7 | 8.18* | 2.0 | . | 10904* | . | +
C=CCNc1sc(C(=O)C2CC2)c(N)c1C#N | -2.1 | -2.2 | 9.2 | 18.8* | -9.0 | 1.36 | 26736* | 1716 | +
CN(Cc1ccccc1)c1nc2c(c(=O)[nH]c(=O)n2C)n1Cc1ccccc1Cl | 12.7 | -1.1 | -12.3 | 17.3* | -11.0 | -0.526 | 21184* | 1740 | +
COCC(=O)N(C)c1nnc(-c2cnc(C)cn2)s1 | 12.0 | 4.8 | -23.4 | -0.506 | 1.0 | -1.51 | . | . | .
COC(=O)CNc1nc(-c2cccnc2)nc2ccccc12 | 11.8 | 0.2 | 18.6 | . | 1.0 | 0.53 | . | . | .
CCOC(=O)c1cnc(-n2nc(C)cc2C)nc1Nc1ccc(N(C)C)cc1 | 28.8 | 2.3 | 78.3* | 12.4* | 7.0 | -0.128 | 12468* | 1584 | +
N#CCSc1nc2c(sc(=S)n2Cc2ccco2)c(=O)n1-c1ccc(F)cc1 | 12.9 | 4.3 | 25.1 | 2.97* | -9.0 | 0.597 | 10848* | 1572 | i
COC(=O)c1cc(S(=O)(=O)N2CCOCC2)ccc1Sc1ccccc1N | 1.1 | 1.9 | 8.3 | 0.218 | -1.0 | -1.04 | . | . | .
C=CCSc1nc2c(c(=O)[nH]c(=O)n2C)n1C/C=C(/C)Cl | 10.5 | 12.7 | 18.4 | 19.2* | -3.0 | -1.45 | 20956* | . | +
Cc1sc2ncnc(NCC(c3ccco3)N3CCCC3)c2c1C (stereo not drawn) | 3.4 | 7.5 | . | . | 3.0 | -0.866 | . | . | .
Cc1oc(-c2ccc(Cl)cc2)nc1CN1CCC(C(=O)NCCCN2CCOCC2)CC1 | -0.9 | 9.2 | -8.2 | 3.65* | 9.0 | 0.211 | 6764 | 1668 | i
CC(NC(=O)CSc1nnc(COc2ccccc2)o1)c1ccccc1 (stereo not drawn) | 1.6 | -1.1 | -3.3 | . | 3.0 | -0.0207 | . | . | .
CCCn1c(=NC(=O)c2ccco2)c(C(=O)OCC)cc2c(=O)n3ccccc3nc21 | 5.4 | 5.6 | 8.4 | 6.12* | 5.0 | 0.178 | 16752* | 1572 | i
